In paper PMC7564034 (Acta Pharmaceutica Sinica. B, 2019):
Read-outs that look alike come from different tables or passages of the source. Each block holds one compound with its values, some of them ahead of it.

Legend:
FGF = assay: ELISA of FGF secretion in tumors; format: in vivo, Balb/c mice harboring LoVo xenografts; conditions: 15 days i.p.; SMI, Rd-H 5 mg/kg, Rb1, Rg1; vs vehicle
Summary of the method: (§1)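 Mice received test compound i.p. for 15 days. Tumors were harvested 20 min after the final dose and homogenized in RIPA buffer. VEGF and FGF were quantified by ELISA kit and normalized to protein content measured by BCA assay. Compared with vehicle.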

HUVEC = assay: Uptake of ginsenosides by HUVEC in vitro; format: cell-based, human; conditions: compared to Rb1 and Rb2 (Fig. S5)
LoVo = assay: Uptake of ginsenosides by LoVo in vitro; format: cell-based, human; conditions: compared to Rb1 and Rb2 (Fig. S5)
HUVECs [1] = assay: Cell viability assay; format: cell-based, human; conditions: Rd 1–50 μmol/L, SMI 5 μL/mL; 24 h; normoxia or hypoxia
Summary of the method: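 HUVECs were exposed to test compound for 24 h under normoxia or hypoxia (1% O2, 5% CO2). Viability was measured by MTT and expressed as a percentage of DMSO-treated cells under normoxia; n = 6.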

HUVECs [2] = assay: EDU staining; format: cell-based, human; conditions: Rd 2, 10, 50 μmol/L; 24 h; hypoxia
HUVECs [3] = assay: Wound healing migration assay; format: cell-based, human; conditions: 24 h
Summary of the method: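 Confluent HUVEC monolayers were scratched with sterile pipette tips and given fresh DMEM containing test compound. Cells were incubated under normoxia or hypoxia (1% O2, 5% CO2) and imaged at 0 and 24 h. Migration length = (scratch area 0 h − scratch area 24 h)/scratch length; n = 6.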

LoVo xenografts = assay: Xenograft tumor growth, SMI or Rd combined with 5FU, 20-day treatment; format: in vivo, Balb/c mice; conditions: SMI 10 mL/kg/day or Rd 5 mg/kg/day i.p., 20 days, without 5FU
Summary of the method: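 LoVo-xenograft mice with all tumors above 50 mm3 were dosed i.p. for 20 days: 10 mL/kg/day, 5 mg/kg/day, and/or 5FU 15 mg/kg every 3 days. Body weight and tumor axes were recorded daily; tumor volume = 1/2 × a × b². Tumors were resected after treatment. Weight change was read after 17 days; mean ± SEM.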

[4] = test system: tumor vessels in LoVo xenografts; assay: CD31 staining of tumor slides, microvessels and vessel branches; format: in vivo, Balb/c nude mice; conditions: 15 days i.p.
Summary of the method: (§2)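 Tumors from mice given test compound i.p. for 15 days were fixed in 4% PFA and cut into 12 μm sections. Sections were stained overnight with anti-CD31 at 1:100; for pericyte coverage, anti-SMA at 1:100 was added. Cy5- or Cy2-conjugated secondary (1:200) was applied for 1 h at 37 °C. Confocal Z-stacks were reconstructed in 3D or as maximum intensity projections. Compared with vehicle.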

VEGF = assay: ELISA of VEGF secretion in tumors; format: in vivo, Balb/c mice harboring LoVo xenografts; conditions: 15 days i.p., vs vehicle
Summary of the method: as §1

[5] = test system: tumor vessels in LoVo xenografts; assay: CD31/α-SMA double staining, pericyte coverage around tumor vessels; format: in vivo, Balb/c nude mice; conditions: 15 days i.p.; SMI, Rd-H 5 mg/kg; vs vehicle
Summary of the method: as §2

[6] = format: in vivo, Balb/c nude mice harboring LoVo xenografts; conditions: 20 min after 15-day SMI treatment
Summary of the method: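 Male 6-week Balb/c nude mice (18 ± 1 g) bearing LoVo xenografts were given SMI intraperitoneally for 15 days. Tumors collected 20 min after the final dose were minced and digested 1 h in DMEM with 2 mg/mL collagenase type I and 0.1 mg/mL DNase I. Cells were split into endothelial, hematopoietic and other fractions; purity was checked by flow cytometry (anti-mouse CD45, viability stain). n = 3, mean ± SEM.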

[7] = Constituent ratio of ginsenosides in SMI, plasma, tumor and endothelial cells; format: in vivo, Balb/c nude mice harboring LoVo xenografts; conditions: 20 min after 15-day SMI treatment
Summary of the method: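 Tissues were sampled 20 min after the last dose of a 15-day i.p. course. Tumors were digested 1 h in DMEM with collagenase I (2 mg/mL) and DNase I (0.1 mg/mL), then strained through 40 μm mesh. CD31+ cells were enriched with PE anti-mouse CD31 and anti-PE magnetic particles, with purity checked by CD45/viability flow cytometry; n = 3. Each ratio = concentration of the constituent / summed eight ginsenosides.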

[8] = format: in vivo, Balb/c nude mice harboring LoVo xenografts; conditions: for Cmax / Tmax: Balb/c nude, mouse, plasma
Summary of the method: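 Male LoVo-xenograft nude mice (6 weeks old) received 10 mL/kg i.p., either once or daily for 8 days. Blood (~0.1 mL) was drawn from the oculi chorioideae vein into heparin tubes between 5 min and 96 h after the last dose, 5 mice per time point. Plasma was spun at 8000 rpm for 5 min and extracted with methanol. AUC0–∞ and the multiple/single ratio were derived.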

HUVECs [9] = assay: Capillary-like tube formation assay; format: cell-based; conditions: Homo sapiens, HUVEC, read-out: Inhibition of tube formation ability of HUVECs
Summary of the method: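 Conditioned medium was taken as supernatant after 24 h exposure to test compound (2, 10, 50 μmol/L). HUVECs were seeded at 5 × 10^4 cells/well on Matrigel and treated with this medium for 5.5 h under normoxia or hypoxia (1% O2, 5% CO2). Tubes were stained with calcein for 0.5 h before imaging.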

[10] = format: in vivo, Balb/c nude mice harboring LoVo xenografts; conditions: for AUC0–∞ ratio Multiple/Single in tumors: 8-day vs single SMI 10 mL/kg/day i.p.
[11] = format: in vivo, mice harboring xenograft tumors; conditions: after intraperitoneal injection of Rb1, Rc, or Rd; data not shown
[12] = SMI i.p., single or multiple not given
[13] = after eight days of SMI 10 mL/kg/day i.p.
[14] = single dose of SMI 10 mL/kg i.p.

Uptake by HUVEC (HUVEC): superior uptake
Uptake by LoVo (LoVo): superior uptake
Concentration of ginsenosides, endothelial cells (TECs) [6]: most abundant distribution in TECs
Constituent ratio in TECs [7]: 40.3%
Constituent ratio in plasma [7]: 16.0%
Constituent ratio in tumor tissues [7]: 34.3%
AUC0–∞ ratio Multiple/Single in plasma ([8]; 8-day vs single SMI 10 mL/kg/day i.p.): 5.28
Cmax ([8]; intraperitoneal, 10 mL/kg): ~10 µM
Cmax ([8]; ip, 10 mL/kg): 3200 ng/mL
Tmax ([8]; ip, 10 mL/kg): 240 min
Cmax ([8]; ip, 10 mL/kg/day): 10400 ng/mL
Tmax ([8]; ip, 10 mL/kg/day): 120 min
AUC0–∞ in plasma relative to those of Re, Rg1, Rg3 and Ro ([8]; after single or multiple SMI administration): more than 20 times
AUC0–∞ ratio Multiple/Single in tumors [10]: 10.53
AUC0–∞ of Rd in tumors, times higher than that of Rb1 [10, 12]: 8.0 times
AUC0–∞ of Rd in tumors, times higher than that of Rb2/Rb3 [10, 12]: 7.3 times
AUC0–∞ of Rd in tumors, times higher than that of Rc [10, 12]: 3.6 times
AUC0–∞ of Rd in tumors, times higher than that of Ro [10, 12]: 266.6 times
SMILES: CC(C)=CCC[C@](C)(O[C@@H]1O[C@H](CO)[C@@H](O)[C@H](O)[C@H]1O)[C@H]1CC[C@]2(C)[C@@H]1[C@H](O)C[C@@H]1[C@@]3(C)CC[C@H](O[C@@H]4O[C@H](CO)[C@@H](O)[C@H](O)[C@H]4O[C@@H]4O[C@H](CO)[C@@H](O)[C@H](O)[C@H]4O)C(C)(C)[C@@H]3CC[C@]12C [Rd, ginsenoside Rd]
Suppression of the secretion of FGF in tumors (FGF): 68%
Effect on cell viability of HUVECs (HUVECs [1]): no effect on the cell viability
Effect on cellular proliferation of HUVECs (EDU/HOECHST) (HUVECs [2]): no significant effect on cellular proliferation
Suppression of hypoxia-induced HUVEC migration (HUVECs [3]; 50 μmol/L): 88%
Effect on HUVECs migration (HUVECs [3]; Rd 2, 10 and 50 μmol/L or SMI, hypoxia): suppressed HUVECs migration concentration-dependently
Effect on tumor growth, given alone (LoVo xenografts): no significant effect on tumor growth
Effect on microvessels, branches and pericyte coverage ([4]; Rd-L 0.5 mg/kg): very modest effects
Decrease of the number of CD31+ microvessels ([4]; SMI, Rd-H 5 mg/kg, vs vehicle): 37%
Decrease of vessel branches ([4]; SMI, Rd-H 5 mg/kg, vs vehicle): 59%
Reduction of the secretion of VEGF in tumors (VEGF; Rd-L 0.5 mg/kg): 32%
Reduction of the secretion of VEGF in tumors (VEGF; SMI, Rd-H 5 mg/kg, Rb1, Rg1): 32%
Increase of pericyte coverage around microvessels [5]: 2.1 fold
inhibition at 2 µM (HUVECs [9]): 18%
inhibition at 10 µM (HUVECs [9]): 40%
inhibition at 50 µM (HUVECs [9]): 56%

Cmax ([8]; ip, 10 mL/kg): 1600 ng/mL
Tmax ([8]; ip, 10 mL/kg): 10 min
Cmax ([8]; ip, 10 mL/kg/day): 1300 ng/mL
Tmax ([8]; ip, 10 mL/kg/day): 10 min
SMILES: CC(C)=CCC[C@](C)(O[C@@H]1O[C@H](CO)[C@@H](O)[C@H](O)[C@H]1O)[C@H]1CC[C@]2(C)[C@@H]1[C@H](O)C[C@@H]1[C@@]3(C)CC[C@H](O)C(C)(C)[C@@H]3[C@@H](O[C@@H]3O[C@H](CO)[C@@H](O)[C@H](O)[C@H]3O[C@@H]3O[C@@H](C)[C@H](O)[C@@H](O)[C@H]3O)C[C@]12C [Re]

Continued, compound first:

SMILES: CC(C)=CCC[C@](C)(O[C@@H]1O[C@H](CO)[C@@H](O)[C@H](O)[C@H]1O)[C@H]1CC[C@]2(C)[C@@H]1[C@H](O)C[C@@H]1[C@@]3(C)CC[C@H](O)C(C)(C)[C@@H]3[C@@H](O[C@@H]3O[C@H](CO)[C@@H](O)[C@H](O)[C@H]3O)C[C@]12C [Rg1]
Suppression of the secretion of FGF in tumors (FGF): 97%
Reduction of the secretion of VEGF in tumors (VEGF; SMI, Rd-H 5 mg/kg, Rb1, Rg1): 1%
Cmax ([8]; ip, 10 mL/kg): 2000 ng/mL
Tmax ([8]; ip, 10 mL/kg): 10 min
Cmax ([8]; ip, 10 mL/kg/day): 2100 ng/mL
Tmax ([8]; ip, 10 mL/kg/day): 10 min

SMILES: CC(C)=CCC[C@](C)(O)[C@H]1CC[C@]2(C)[C@@H]1[C@H](O)C[C@@H]1[C@@]3(C)CC[C@H](O[C@@H]4O[C@H](CO)[C@@H](O)[C@H](O)[C@H]4O[C@@H]4O[C@H](CO)[C@@H](O)[C@H](O)[C@H]4O)C(C)(C)[C@@H]3CC[C@]12C [Rg3]
Detection in plasma or tumor tissues [11]: neither Rg3 nor CK could be detected
Cmax in plasma [8, 13]: 300 ng/mL
Time of maximum concentration in plasma [8, 13]: 20 min
Cmax in plasma [8, 14]: 100 ng/mL
Time of maximum concentration in plasma [8, 14]: 60 min
Detection in tumors over time ([10]; 20 min, 2, 12, 24, 96 h after single or multiple SMI administration): could not be identified at any time

SMILES: CC1(C)CC[C@]2(C(=O)O[C@@H]3O[C@H](CO)[C@@H](O)[C@H](O)[C@H]3O)CC[C@]3(C)C(=CC[C@@H]4[C@@]5(C)CC[C@H](O[C@@H]6O[C@H](C(=O)O)[C@@H](O)[C@H](O)[C@H]6O[C@@H]6O[C@H](CO)[C@@H](O)[C@H](O)[C@H]6O)C(C)(C)[C@@H]5CC[C@]43C)[C@@H]2C1 [Ro, ginsenoside Ro]
Cmax in plasma [8, 13]: 3700 ng/mL
Time of maximum concentration in plasma [8, 13]: 20 min
Cmax in plasma [8, 14]: 3900 ng/mL
Time of maximum concentration in plasma [8, 14]: 60 min
AUC0–∞ ratio Multiple/Single in tumors [10]: 0.92
